The structures appear in SMILES notation. Active and inactive are the calls of the source. The calls are words filed in the database; no cut-off is given here.

Data on 7 compounds can be found in ChEMBL document CHEMBL3272226, “Synthesis and dopaminergic activity of (+/-)-, (+)-, and (-)-2-dipropylamino-5-hydroxy-1,2,3,4-tetrahydronaphthalene” (1976).

Experiment [1] has as its system Rattus norvegicus. Description: Dopaminergic activity in (+)-6-(dipropylamino)-5,6,7,8-tetrahydronaphthalen-1-ol-pretreated sc dosed Sprague-Dawley rat assessed as induction of stereotyped behavior administered for 30 to 50 mins. Type of experiment: functional, organism-based. The method, boiled down:
(§1)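 Sprague-Dawley male rats, three per dose, dosed sc with HCl or HI salts in saline (doses as free base); minimum dose inducing stereotyped behavior lasting 30-50 min determined.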

Experiment [2] concerns Canis familiaris. Briefly: Dopaminergic activity in (+)-6-(dipropylamino)-5,6,7,8-tetrahydronaphthalen-1-ol-pretreated dog assessed as induction of emesis administered intramuscularly measured up to 20 hrs. It is filed as functional, organism-based. As to conditions: Canis lupus familiaris. In a few lines: (§2)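 Dogs, three to five per dose, given im injection of test solutions (HCl or HI salts dissolved in saline, doses as free base); minimum emetic dose determined.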

Experiment [3] has as its system Rattus norvegicus. Briefly: Dopaminergic activity in sc dosed Sprague-Dawley rat assessed as induction of stereotyped behavior administered for 30 to 50 mins. Type of experiment: functional. As to conditions: for minimal effective dose: Rattus norvegicus, Sprague-Dawley, sc, read-out: MED. The method, boiled down:
as §1

The subject of experiment [4] is Canis familiaris. Description: Dopaminergic activity in dog assessed as induction of emesis administered intramuscularly measured up to 20 hrs. Type of experiment: functional, Canis lupus familiaris. As to conditions: for minimal effective dose: Canis lupus familiaris, im, 20 h, read-out: MED. The method, boiled down: as §2

Consider `CN1CCc2cccc3c2[C@H]1Cc1ccc(O)c(O)c1-3`, for which the outcome in the experiment on Rattus norvegicus [1] and with Canis familiaris [2] was Active.
As for `CCCN(CCC)C1CCc2cc(O)ccc2C1` (racemic), the figures for the minimal effective dose in the experiment with Rattus norvegicus [3] and in the experiment with Canis familiaris [4] were 13 mg/kg and 0.036 mg/kg, respectively.
The corresponding values for `CCCN(CCC)C1CCc2ccc(O)cc2C1` (racemic) are 23 mg/kg and 0.013 mg/kg.
For the compound `CCCN(CCC)C1CCc2c(O)cccc2C1` (racemic) [5-OH-DPAT], the MED in the experiment on Rattus norvegicus [3] is 0.09 mg/kg; in the experiment with Canis familiaris [4], 0.004 mg/kg.
The corresponding values for `CCCN(CCC)C1CCc2c(O)cccc2C1` (single isomer, unassigned; (+)) [5-OH-DPAT] are >1.8 mg/kg and >0.08 mg/kg.
Consider `CCCN(CCC)C1CCc2c(O)cccc2C1` (single isomer, unassigned; (-)), for which the outcome with Rattus norvegicus [1] and in the experiment with Canis familiaris [2] was Active.
For `CCCN(CCC)C1CCc2c(O)cccc2C1` (single isomer, unassigned; (-)) [5-OH-DPAT], the MED is 0.05 mg/kg in the experiment with Rattus norvegicus [3] and 0.002 mg/kg in the experiment on Canis familiaris [4].
